# Key:
# [1] = tested on: Aspergillus flavus; experiment: Antifungal activity against Aspergillus flavus NRRL 980 after 72 hrs by broth microdilution assay; assay type: functional; conditions: NRRL 980, 72 h
# Procedure, shortened: (§1)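 Compounds dissolved in DMSO, diluted in sterile distilled water from 4 to 0.0039 mg/mL. Molds grown on PDA at 25 °C for 5 days, suspended in double-strength PDB at 10⁵ spores/mL. Incubated at 25 °C for 72 h; mycelial growth read under stereo microscope. MIC = lowest concentration inhibiting visible growth. Ketoconazole reference.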
# [2] = tested on: Salmonella typhimurium; experiment: Mutagenicity in Salmonella typhimurium TA100 at 2.5 mg/ml after 48 hrs by AMES MPF assay in absence of Sprague-Dawley rat liver microsomal S9 fraction relative to baseline; assay type: toxicity, organism-based; conditions: salmonella enterica subsp. enterica serovar typhimurium
# Procedure, shortened: (§2)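 Ames MPF fluctuation test with TA98/TA100. Overnight cultures (37 °C, 14–16 h) mixed with exposure medium; ±Aroclor-1254-induced rat liver S9 (final 4.5% v/v). Compounds in DMSO, 0.156–5 mg/mL. 90 min exposure at 37 °C, then indicator medium; 48 wells per concentration, 48 h at 37 °C, in triplicate. Yellow wells counted; fold induction over baseline (mean + 1 SD of zero-dose control).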
# [3] = tested on: A549; experiment: Antiproliferative activity against human A549 cells after 24 hrs by XTT assay; assay type: functional, cell-based; conditions: A549, 24 h
# Procedure, shortened: (§3)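 A549 cells in RPMI and NIH/3T3 cells in DMEM, each with fetal calf serum, antibiotics and 7.5% NaHCO₃, at 37 °C, 5% CO₂. Seeded at 20,000 cells/well, 24 h, then compounds added in medium at 500–3.9 doses (final DMSO <0.1%) for 24 h. XTT read after 3 h at 480 nm (ref 680 nm). IC₅₀ by non-linear regression; triplicates; cisplatin control.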
# [4] = tested on: Salmonella typhimurium; experiment: Mutagenicity in Salmonella typhimurium TA100 at 0.625 mg/ml after 48 hrs by AMES MPF assay in presence of Sprague-Dawley rat liver microsomal S9 fraction relative to baseline; assay type: toxicity, organism-based; conditions: salmonella enterica subsp. enterica serovar typhimurium; procedure, shortened: as §2
# [5] = tested on: Salmonella typhimurium; experiment: Mutagenicity in Salmonella typhimurium TA98 at 5 mg/ml after 48 hrs by AMES MPF assay in absence of Sprague-Dawley rat liver microsomal S9 fraction relative to baseline; assay type: toxicity, organism-based; conditions: salmonella enterica subsp. enterica serovar typhimurium; procedure, shortened: as §2
# [6] = tested on: Salmonella typhimurium; experiment: Mutagenicity in Salmonella typhimurium TA98 at 0.3125 mg/ml after 48 hrs by AMES MPF assay in absence of Sprague-Dawley rat liver microsomal S9 fraction relative to baseline; assay type: toxicity, organism-based; conditions: salmonella enterica subsp. enterica serovar typhimurium; procedure, shortened: as §2
# [7] = tested on: Salmonella typhimurium; experiment: Mutagenicity in Salmonella typhimurium TA98 at 1.25 mg/ml after 48 hrs by AMES MPF assay in presence of Sprague-Dawley rat liver microsomal S9 fraction relative to baseline; assay type: toxicity, organism-based; conditions: salmonella enterica subsp. enterica serovar typhimurium; procedure, shortened: as §2
# [8] = Cytotoxicity against mouse NIH/3T3 cells after 24 hrs by XTT assay; assay type: cell-based; conditions: NIH3T3, 24 h; procedure, shortened: as §3
# [9] = tested on: Salmonella typhimurium; experiment: Mutagenicity in Salmonella typhimurium TA100 at 1.25 mg/ml after 48 hrs by AMES MPF assay in presence of Sprague-Dawley rat liver microsomal S9 fraction relative to baseline; assay type: toxicity, organism-based; conditions: salmonella enterica subsp. enterica serovar typhimurium; procedure, shortened: as §2
# [10] = tested on: Salmonella typhimurium; experiment: Mutagenicity in Salmonella typhimurium TA98 at 0.156 mg/ml after 48 hrs by AMES MPF assay in presence of Sprague-Dawley rat liver microsomal S9 fraction relative to baseline; assay type: toxicity, organism-based; conditions: salmonella enterica subsp. enterica serovar typhimurium; procedure, shortened: as §2
# [11] = tested on: Salmonella typhimurium; experiment: Mutagenicity in Salmonella typhimurium TA98 at 2.5 mg/ml after 48 hrs by AMES MPF assay in absence of Sprague-Dawley rat liver microsomal S9 fraction relative to baseline; assay type: toxicity, organism-based; conditions: salmonella enterica subsp. enterica serovar typhimurium; procedure, shortened: as §2
# [12] = tested on: Salmonella typhimurium; experiment: Mutagenicity in Salmonella typhimurium TA98 at 5 mg/ml after 48 hrs by AMES MPF assay in presence of Sprague-Dawley rat liver microsomal S9 fraction relative to baseline; assay type: toxicity, organism-based; conditions: salmonella enterica subsp. enterica serovar typhimurium; procedure, shortened: as §2
# [13] = tested on: Salmonella typhimurium; experiment: Mutagenicity in Salmonella typhimurium TA98 at 2.5 mg/ml after 48 hrs by AMES MPF assay in presence of Sprague-Dawley rat liver microsomal S9 fraction relative to baseline; assay type: toxicity, organism-based; conditions: salmonella enterica subsp. enterica serovar typhimurium; procedure, shortened: as §2
# [14] = tested on: Salmonella typhimurium; experiment: Mutagenicity in Salmonella typhimurium TA100 at 5 mg/ml after 48 hrs by AMES MPF assay in presence of Sprague-Dawley rat liver microsomal S9 fraction relative to baseline; assay type: toxicity, organism-based; conditions: salmonella enterica subsp. enterica serovar typhimurium; procedure, shortened: as §2
# [15] = tested on: Aspergillus parasiticus; experiment: Antifungal activity against Aspergillus parasiticus NRRL 465 after 72 hrs by broth microdilution assay; assay type: functional; conditions: NRRL 465, 72 h; procedure, shortened: as §1
# [16] = tested on: Candida parapsilosis; experiment: Antifungal activity against Candida parapsilosis NRLL Y 12696 after 48 hrs by broth microdilution assay; assay type: functional; conditions: Lodderomyces parapsilosis, NRLL Y 12696, 48 h
# Procedure, shortened: (§4)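 Broth microdilution of DMSO stocks serially diluted in sterile water (4 to 0.0039 mg/mL). Yeasts grown on SDA at 37 °C for 24 h, suspended in double-strength PDB at 10⁵ spores/mL. Incubated at 37 °C for 48 h, then sprayed with 0.5% aqueous TTC. MIC = lowest concentration inhibiting visible growth. Ketoconazole reference.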
# [17] = tested on: Candida albicans; experiment: Antifungal activity against Candida albicans ATCC 90028 after 48 hrs by broth microdilution assay; assay type: functional; conditions: ATCC 90028, 48 h; procedure, shortened: as §4
# [18] = tested on: Salmonella typhimurium; experiment: Mutagenicity in Salmonella typhimurium TA98 at 0.625 mg/ml after 48 hrs by AMES MPF assay in absence of Sprague-Dawley rat liver microsomal S9 fraction relative to baseline; assay type: toxicity, organism-based; conditions: salmonella enterica subsp. enterica serovar typhimurium; procedure, shortened: as §2
# [19] = tested on: Salmonella typhimurium; experiment: Mutagenicity in Salmonella typhimurium TA100 at 5 mg/ml after 48 hrs by AMES MPF assay in absence of Sprague-Dawley rat liver microsomal S9 fraction relative to baseline; assay type: toxicity, organism-based; conditions: salmonella enterica subsp. enterica serovar typhimurium; procedure, shortened: as §2
# [20] = tested on: Salmonella typhimurium; experiment: Mutagenicity in Salmonella typhimurium TA100 at 2.5 mg/ml after 48 hrs by AMES MPF assay in presence of Sprague-Dawley rat liver microsomal S9 fraction relative to baseline; assay type: toxicity, organism-based; conditions: salmonella enterica subsp. enterica serovar typhimurium; procedure, shortened: as §2
# [21] = tested on: Aspergillus niger; experiment: Antifungal activity against Aspergillus niger ATCC 1094 after 72 hrs by broth microdilution assay; assay type: functional; conditions: ATCC 1094, 72 h; procedure, shortened: as §1
# [22] = tested on: Candida tropicalis; experiment: Antifungal activity against Candida tropicalis NRLL Y 12968 after 48 hrs by broth microdilution assay; assay type: functional; conditions: NRLL Y 12968, 48 h; procedure, shortened: as §4
# [23] = tested on: Fusarium solani; experiment: Antifungal activity against Fusarium solani NRRL 13414 after 72 hrs by broth microdilution assay; assay type: functional; conditions: NRRL 13414, 72 h; procedure, shortened: as §1
# [24] = tested on: [Candida] zeylanoides; experiment: Antifungal activity against Candida zeylanoides NRLL Y 1774 after 48 hrs by broth microdilution assay; assay type: functional; conditions: Dujonia zeylanoides, NRLL Y 1774, 48 h; procedure, shortened: as §4
# [25] = tested on: Salmonella typhimurium; experiment: Mutagenicity in Salmonella typhimurium TA100 at 0.156 mg/ml after 48 hrs by AMES MPF assay in absence of Sprague-Dawley rat liver microsomal S9 fraction relative to baseline; assay type: toxicity, organism-based; conditions: salmonella enterica subsp. enterica serovar typhimurium; procedure, shortened: as §2
# [26] = tested on: Salmonella typhimurium; experiment: Mutagenicity in Salmonella typhimurium TA100 at 0.3125 mg/ml after 48 hrs by AMES MPF assay in presence of Sprague-Dawley rat liver microsomal S9 fraction relative to baseline; assay type: toxicity, organism-based; conditions: salmonella enterica subsp. enterica serovar typhimurium; procedure, shortened: as §2
# [27] = tested on: Pichia kudriavzevii; experiment: Antifungal activity against Candida krusei NRLL Y 7179 after 48 hrs by broth microdilution assay; assay type: functional; conditions: NRLL Y 7179, 48 h; procedure, shortened: as §4
# [28] = tested on: Salmonella typhimurium; experiment: Mutagenicity in Salmonella typhimurium TA100 at 0.156 mg/ml after 48 hrs by AMES MPF assay in presence of Sprague-Dawley rat liver microsomal S9 fraction relative to baseline; assay type: toxicity, organism-based; conditions: salmonella enterica subsp. enterica serovar typhimurium; procedure, shortened: as §2
# [29] = tested on: Salmonella typhimurium; experiment: Mutagenicity in Salmonella typhimurium TA100 at 1.25 mg/ml after 48 hrs by AMES MPF assay in absence of Sprague-Dawley rat liver microsomal S9 fraction relative to baseline; assay type: toxicity, organism-based; conditions: salmonella enterica subsp. enterica serovar typhimurium; procedure, shortened: as §2
# [30] = tested on: Nakaseomyces glabratus; experiment: Antifungal activity against Candida glabrata clinical isolate after 48 hrs by broth microdilution assay; assay type: functional; procedure, shortened: as §4
# [31] = tested on: Salmonella typhimurium; experiment: Mutagenicity in Salmonella typhimurium TA98 at 0.156 mg/ml after 48 hrs by AMES MPF assay in absence of Sprague-Dawley rat liver microsomal S9 fraction relative to baseline; assay type: toxicity, organism-based; conditions: salmonella enterica subsp. enterica serovar typhimurium; procedure, shortened: as §2
# [32] = tested on: Salmonella typhimurium; experiment: Mutagenicity in Salmonella typhimurium TA98 at 0.3125 mg/ml after 48 hrs by AMES MPF assay in presence of Sprague-Dawley rat liver microsomal S9 fraction relative to baseline; assay type: toxicity, organism-based; conditions: salmonella enterica subsp. enterica serovar typhimurium; procedure, shortened: as §2
# [33] = tested on: Salmonella typhimurium; experiment: Mutagenicity in Salmonella typhimurium TA98 at 1.25 mg/ml after 48 hrs by AMES MPF assay in absence of Sprague-Dawley rat liver microsomal S9 fraction relative to baseline; assay type: toxicity, organism-based; conditions: salmonella enterica subsp. enterica serovar typhimurium; procedure, shortened: as §2
# [34] = tested on: Salmonella typhimurium; experiment: Mutagenicity in Salmonella typhimurium TA98 at 0.625 mg/ml after 48 hrs by AMES MPF assay in presence of Sprague-Dawley rat liver microsomal S9 fraction relative to baseline; assay type: toxicity, organism-based; conditions: salmonella enterica subsp. enterica serovar typhimurium; procedure, shortened: as §2
# [35] = tested on: Salmonella typhimurium; experiment: Mutagenicity in Salmonella typhimurium TA100 at 0.3125 mg/ml after 48 hrs by AMES MPF assay in absence of Sprague-Dawley rat liver microsomal S9 fraction relative to baseline; assay type: toxicity, organism-based; conditions: salmonella enterica subsp. enterica serovar typhimurium; procedure, shortened: as §2
# [36] = tested on: Salmonella typhimurium; experiment: Mutagenicity in Salmonella typhimurium TA100 at 0.625 mg/ml after 48 hrs by AMES MPF assay in absence of Sprague-Dawley rat liver microsomal S9 fraction relative to baseline; assay type: toxicity, organism-based; conditions: salmonella enterica subsp. enterica serovar typhimurium; procedure, shortened: as §2
compound,measurement,setting,value
Cc1ccc(C2=NN(c3nc(-c4ccc(S(C)(=O)=O)cc4)cs3)C(c3ccc(F)cc3)C2)s1 (stereo unspecified),MIC,[1],125 µg/mL
same,fold change (FC),[2],0.52
same,IC50,[3],> 500 µg/mL
same,fold change (FC),[4],0.93
same,fold change (FC),[5],0.89
same,fold change (FC),[6],0.22
same,fold change (FC),[7],0.95
same,IC50,[8],374 µg/mL
same,fold change (FC),[9],0.8
same,fold change (FC),[10],0.41
same,fold change (FC),[11],0.67
same,fold change (FC),[12],0.81
same,fold change (FC),[13],1.36
same,fold change (FC),[14],0.93
same,MIC,[15],250 µg/mL
same,MIC,[16],250 µg/mL
same,MIC,[17],250 µg/mL
same,fold change (FC),[18],0.44
same,fold change (FC),[19],1.09
same,fold change (FC),[20],1.26
same,MIC,[21],250 µg/mL
same,MIC,[22],250 µg/mL
same,MIC,[23],250 µg/mL
same,MIC,[24],250 µg/mL
same,fold change (FC),[25],0.78
same,fold change (FC),[26],0.73
same,MIC,[27],250 µg/mL
same,fold change (FC),[28],0.73
same,fold change (FC),[29],0.52
same,MIC,[30],125 µg/mL
same,fold change (FC),[31],0.67
same,fold change (FC),[32],0.27
same,fold change (FC),[33],0.89
same,fold change (FC),[34],1.63
same,fold change (FC),[35],1.04
same,fold change (FC),[36],0.99
